Source: ChEMBL document CHEMBL1955838, “Asymmetric synthesis and evaluation of a hydroxyphenylamide voltage-gated sodium channel blocker in human prostate cancer xenografts” (Bioorg Med Chem, 2012)
The source made the active and inactive calls. The calls are words filed in the database; no cut-off is given here.

Tests used:
[1] = molecular target: Sodium channel protein type 2 subunit alpha (Homo sapiens) (UniProt Q99250); experiment: Inhibition of human voltage-gated sodium channel 1.2-mediated current expressed in HEK293 cells at -60 to +10 mV holding poteinitial at 1 uM after 5 mins by patch clamp electrophysiology; assay type: cell-based
Chain of Sodium channel protein type 2 subunit alpha (Homo sapiens) (Q99250 whole entry, looked up, the tested form may be a part): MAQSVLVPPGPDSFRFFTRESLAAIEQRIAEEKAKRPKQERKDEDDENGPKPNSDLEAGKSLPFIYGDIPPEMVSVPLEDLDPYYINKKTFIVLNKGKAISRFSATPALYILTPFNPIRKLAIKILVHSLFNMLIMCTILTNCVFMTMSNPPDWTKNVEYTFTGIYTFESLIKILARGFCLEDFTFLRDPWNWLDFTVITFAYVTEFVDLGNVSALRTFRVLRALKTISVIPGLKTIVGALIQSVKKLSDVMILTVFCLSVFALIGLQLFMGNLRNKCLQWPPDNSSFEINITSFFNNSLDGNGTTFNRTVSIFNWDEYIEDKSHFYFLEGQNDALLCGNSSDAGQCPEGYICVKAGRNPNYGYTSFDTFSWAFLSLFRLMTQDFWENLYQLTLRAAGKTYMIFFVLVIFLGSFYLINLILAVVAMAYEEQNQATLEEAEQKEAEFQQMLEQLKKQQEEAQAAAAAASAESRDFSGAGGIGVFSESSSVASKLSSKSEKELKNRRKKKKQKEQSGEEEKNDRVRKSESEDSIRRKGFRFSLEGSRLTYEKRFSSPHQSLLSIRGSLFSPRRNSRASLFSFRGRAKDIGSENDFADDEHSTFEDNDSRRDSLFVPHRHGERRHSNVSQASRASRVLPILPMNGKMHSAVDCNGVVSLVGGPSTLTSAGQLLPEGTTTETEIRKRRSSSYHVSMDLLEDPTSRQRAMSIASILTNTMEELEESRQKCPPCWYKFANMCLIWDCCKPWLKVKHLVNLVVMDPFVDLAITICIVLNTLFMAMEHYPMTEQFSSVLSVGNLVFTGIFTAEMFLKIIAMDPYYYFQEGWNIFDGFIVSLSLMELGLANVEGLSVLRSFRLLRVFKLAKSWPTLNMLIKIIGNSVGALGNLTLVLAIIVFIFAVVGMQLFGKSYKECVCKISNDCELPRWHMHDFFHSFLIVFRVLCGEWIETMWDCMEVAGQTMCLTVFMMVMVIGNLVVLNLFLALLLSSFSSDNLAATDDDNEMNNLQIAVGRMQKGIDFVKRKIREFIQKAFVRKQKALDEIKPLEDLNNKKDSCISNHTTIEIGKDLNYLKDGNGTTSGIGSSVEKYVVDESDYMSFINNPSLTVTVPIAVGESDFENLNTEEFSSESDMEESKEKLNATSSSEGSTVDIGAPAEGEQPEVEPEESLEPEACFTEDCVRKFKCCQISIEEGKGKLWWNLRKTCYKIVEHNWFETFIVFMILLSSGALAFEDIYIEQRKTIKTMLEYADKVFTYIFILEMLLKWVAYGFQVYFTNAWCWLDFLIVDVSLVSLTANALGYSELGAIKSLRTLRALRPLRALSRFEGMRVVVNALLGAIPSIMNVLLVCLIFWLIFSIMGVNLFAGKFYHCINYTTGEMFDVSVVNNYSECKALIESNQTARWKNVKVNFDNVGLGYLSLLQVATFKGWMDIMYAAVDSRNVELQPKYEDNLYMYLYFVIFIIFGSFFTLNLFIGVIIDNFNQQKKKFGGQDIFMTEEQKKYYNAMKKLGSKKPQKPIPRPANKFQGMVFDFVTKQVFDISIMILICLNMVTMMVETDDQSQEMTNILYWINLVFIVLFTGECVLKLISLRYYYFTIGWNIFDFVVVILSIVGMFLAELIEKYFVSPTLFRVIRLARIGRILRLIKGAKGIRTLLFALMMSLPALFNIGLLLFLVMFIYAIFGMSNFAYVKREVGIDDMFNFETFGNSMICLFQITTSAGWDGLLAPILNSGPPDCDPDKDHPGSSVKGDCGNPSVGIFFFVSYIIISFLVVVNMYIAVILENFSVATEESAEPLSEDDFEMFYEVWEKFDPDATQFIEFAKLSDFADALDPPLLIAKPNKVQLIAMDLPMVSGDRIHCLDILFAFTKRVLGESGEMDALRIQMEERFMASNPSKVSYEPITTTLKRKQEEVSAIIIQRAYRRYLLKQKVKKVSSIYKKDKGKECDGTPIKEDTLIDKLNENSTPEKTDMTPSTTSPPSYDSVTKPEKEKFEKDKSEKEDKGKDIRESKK
Outline: (§1)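 Whole-cell patch clamp at 20–22 °C. Pipette solution CsCl/BAPTA/MgATP, pH 7.4; bath NaCl 130 mM, pH 7.4. ≥75% series resistance compensation; cells held at −100 mV for 5 min. Currents evoked by 25 ms steps from −60 to +10 mV every 15 s. Compound from 100 mM DMSO stock, perfused 5 min, then washout. Tonic block taken as peak current with drug versus drug-free.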

PC-3 [2] = experiment: Antitumor activity against human PC3 cells xenografted in athymic BALB/c nude mouse assessed as reduction in tumor volume at 10 mg/kg, ip qd administered every other day for 24 days measured on day 15; assay type: functional, organism-based; parameters: dose 10 mg/kg
Outline: (§2)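 Male athymic nude mice (18–22 g) given 3 × 10^6 PC3 cells subcutaneously in right axillary region; randomized one week later into four groups of 6. Compound from DMSO stock diluted in PEG 400/PBS (1:1), given ip once every other day; vehicle control group. Tumor size by caliper, volume = length × width × height/2. One-way ANOVA or ANOVA on ranks with Tukey/Dunn post hoc; mean ± S.E.M.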

PC-3 [3] = experiment: Antitumor activity against human PC3 cells xenografted in athymic BALB/c nude mouse assessed as reduction in tumor volume at 10 mg/kg, ip qd administered every other day for 24 days; assay type: functional; parameters: scale not given: the % may be the effect or the level left; conditions: route intraperitoneal; outline: as §2
[4] = (§3) Cytotoxicity against human CWR22Rv1 cells assessed as cell death at 25 uM after 24 hrs by propidium iodide staining-based FACS analysis; assay type: functional, CWR22R
Outline: (§4)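 CWR22Rv1 cells seeded at 300,000/well in RPMI 1640 with 10% FBS, 2.5 mM L-glutamine and penicillin-streptomycin at 37 °C, 5% CO2, then switched to serum-free RPMI overnight. Compounds from DMSO stock diluted in serum-free RPMI, applied in triplicate. After treatment, cells trypsinized, fixed in 70% ethanol, RNase-treated (5 μg/mL), stained with propidium iodide (50 μg/mL), DNA content read by flow cytometry.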

[5] = molecular target: Sodium channel protein type 2 subunit alpha (Homo sapiens) (UniProt Q99250); experiment: Reversible inhibition of human voltage-gated sodium channel 1.2-mediated current expressed in HEK293 cells at -60 to +10 mV holding poteinitial at 1 to 10 uM after 5 mins measured after drug washout by patch clamp electrophysiology; assay type: cell-based; outline: as §1
[6] = Cytotoxicity against human CWR22Rv1 cells assessed as cell death at 25 uM after 72 hrs by propidium iodide staining-based FACS analysis; assay type: functional, CWR22R; outline: as §4
[7] = molecular target: Sodium channel protein type 2 subunit alpha (Homo sapiens) (UniProt Q99250); experiment: Inhibition of human voltage-gated sodium channel 1.2-mediated current expressed in HEK293 cells at -60 to +10 mV holding poteinitial at 10 uM after 5 mins by patch clamp electrophysiology; assay type: cell-based; outline: as §1
CWR22R = experiment: as §3; assay type: functional; outline: as §4
hERG (KCNH2) [8] = molecular target: T1, hERG (KCNH2) (Homo sapiens, UniProt Q12809); experiment: Displacement of [35S]MK-0499 from human ERG at 0.3 uM after >90 mins by scintillation counting; conditions: probe [35S]MK-0499
T1 sequence (Q12809 whole entry): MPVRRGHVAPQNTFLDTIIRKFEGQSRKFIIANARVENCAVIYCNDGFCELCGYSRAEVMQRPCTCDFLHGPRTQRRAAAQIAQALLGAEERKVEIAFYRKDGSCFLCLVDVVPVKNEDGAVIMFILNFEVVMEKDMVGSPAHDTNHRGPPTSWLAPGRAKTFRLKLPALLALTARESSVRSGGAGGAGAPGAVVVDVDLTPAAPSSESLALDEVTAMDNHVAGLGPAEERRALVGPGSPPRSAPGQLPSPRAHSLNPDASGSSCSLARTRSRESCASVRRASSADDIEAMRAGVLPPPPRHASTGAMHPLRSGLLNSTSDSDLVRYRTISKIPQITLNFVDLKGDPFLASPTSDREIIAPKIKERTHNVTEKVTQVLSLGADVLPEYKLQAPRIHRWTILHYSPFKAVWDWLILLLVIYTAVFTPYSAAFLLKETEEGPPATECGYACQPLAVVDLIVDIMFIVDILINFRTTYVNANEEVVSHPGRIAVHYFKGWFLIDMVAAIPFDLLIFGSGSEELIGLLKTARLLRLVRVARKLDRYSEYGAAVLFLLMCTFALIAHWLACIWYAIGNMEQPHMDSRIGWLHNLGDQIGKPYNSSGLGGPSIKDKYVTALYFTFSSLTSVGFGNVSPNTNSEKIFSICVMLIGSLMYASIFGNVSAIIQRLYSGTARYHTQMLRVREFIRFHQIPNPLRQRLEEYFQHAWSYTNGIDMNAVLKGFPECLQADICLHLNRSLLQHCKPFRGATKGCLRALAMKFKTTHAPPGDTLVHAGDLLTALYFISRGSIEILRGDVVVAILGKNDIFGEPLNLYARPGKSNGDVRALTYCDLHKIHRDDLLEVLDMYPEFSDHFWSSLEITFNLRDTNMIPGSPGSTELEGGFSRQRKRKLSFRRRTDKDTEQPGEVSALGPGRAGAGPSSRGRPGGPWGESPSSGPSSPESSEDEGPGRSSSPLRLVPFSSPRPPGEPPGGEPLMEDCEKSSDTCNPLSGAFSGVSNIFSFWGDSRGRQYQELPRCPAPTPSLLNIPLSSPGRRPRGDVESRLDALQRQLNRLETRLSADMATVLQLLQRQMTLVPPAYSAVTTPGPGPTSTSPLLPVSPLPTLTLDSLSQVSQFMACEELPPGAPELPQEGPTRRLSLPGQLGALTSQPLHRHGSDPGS
Outline: (§5)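 Binding to membranes from HEK-293 cells stably expressing hERG, with 0.05 nM [35S]MK-499 in NaCl/KCl/HEPES buffer pH 7.4 with Mg2+ and Ca2+, 25 °C for >90 min. Filtered on BSA-presoaked GF/C plates, then scintillation counted. Five-point half-log titration, 0.3–30 μM. Percent inhibition relative to no-competitor control and 1 μM unlabeled MK-499; triplicate.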

hERG (KCNH2) [9] = molecular target: T1, hERG (KCNH2); experiment: Displacement of [35S]MK-0499 from human ERG at 3 uM after >90 mins by scintillation counting; conditions: probe [35S]MK-0499; outline: as §5
hERG (KCNH2) [10] = molecular target: T1, hERG (KCNH2); experiment: Displacement of [35S]MK-0499 from human ERG at 1 uM after >90 mins by scintillation counting; conditions: probe [35S]MK-0499; outline: as §5
hERG (KCNH2) [11] = molecular target: T1, hERG (KCNH2); experiment: Displacement of [35S]MK-0499 from human ERG at 30 uM after >90 mins by scintillation counting; conditions: probe [35S]MK-0499; outline: as §5
[12] = molecular target: Sodium channel protein type 9 subunit alpha (Homo sapiens, UniProt Q15858); experiment: Inhibition of human voltage-gated sodium channel 1.7 expressed in HEK293 cells assessed as changes in membranre potential after 45 mins by FRET analysis
Chain of Sodium channel protein type 9 subunit alpha (Q15858 whole entry): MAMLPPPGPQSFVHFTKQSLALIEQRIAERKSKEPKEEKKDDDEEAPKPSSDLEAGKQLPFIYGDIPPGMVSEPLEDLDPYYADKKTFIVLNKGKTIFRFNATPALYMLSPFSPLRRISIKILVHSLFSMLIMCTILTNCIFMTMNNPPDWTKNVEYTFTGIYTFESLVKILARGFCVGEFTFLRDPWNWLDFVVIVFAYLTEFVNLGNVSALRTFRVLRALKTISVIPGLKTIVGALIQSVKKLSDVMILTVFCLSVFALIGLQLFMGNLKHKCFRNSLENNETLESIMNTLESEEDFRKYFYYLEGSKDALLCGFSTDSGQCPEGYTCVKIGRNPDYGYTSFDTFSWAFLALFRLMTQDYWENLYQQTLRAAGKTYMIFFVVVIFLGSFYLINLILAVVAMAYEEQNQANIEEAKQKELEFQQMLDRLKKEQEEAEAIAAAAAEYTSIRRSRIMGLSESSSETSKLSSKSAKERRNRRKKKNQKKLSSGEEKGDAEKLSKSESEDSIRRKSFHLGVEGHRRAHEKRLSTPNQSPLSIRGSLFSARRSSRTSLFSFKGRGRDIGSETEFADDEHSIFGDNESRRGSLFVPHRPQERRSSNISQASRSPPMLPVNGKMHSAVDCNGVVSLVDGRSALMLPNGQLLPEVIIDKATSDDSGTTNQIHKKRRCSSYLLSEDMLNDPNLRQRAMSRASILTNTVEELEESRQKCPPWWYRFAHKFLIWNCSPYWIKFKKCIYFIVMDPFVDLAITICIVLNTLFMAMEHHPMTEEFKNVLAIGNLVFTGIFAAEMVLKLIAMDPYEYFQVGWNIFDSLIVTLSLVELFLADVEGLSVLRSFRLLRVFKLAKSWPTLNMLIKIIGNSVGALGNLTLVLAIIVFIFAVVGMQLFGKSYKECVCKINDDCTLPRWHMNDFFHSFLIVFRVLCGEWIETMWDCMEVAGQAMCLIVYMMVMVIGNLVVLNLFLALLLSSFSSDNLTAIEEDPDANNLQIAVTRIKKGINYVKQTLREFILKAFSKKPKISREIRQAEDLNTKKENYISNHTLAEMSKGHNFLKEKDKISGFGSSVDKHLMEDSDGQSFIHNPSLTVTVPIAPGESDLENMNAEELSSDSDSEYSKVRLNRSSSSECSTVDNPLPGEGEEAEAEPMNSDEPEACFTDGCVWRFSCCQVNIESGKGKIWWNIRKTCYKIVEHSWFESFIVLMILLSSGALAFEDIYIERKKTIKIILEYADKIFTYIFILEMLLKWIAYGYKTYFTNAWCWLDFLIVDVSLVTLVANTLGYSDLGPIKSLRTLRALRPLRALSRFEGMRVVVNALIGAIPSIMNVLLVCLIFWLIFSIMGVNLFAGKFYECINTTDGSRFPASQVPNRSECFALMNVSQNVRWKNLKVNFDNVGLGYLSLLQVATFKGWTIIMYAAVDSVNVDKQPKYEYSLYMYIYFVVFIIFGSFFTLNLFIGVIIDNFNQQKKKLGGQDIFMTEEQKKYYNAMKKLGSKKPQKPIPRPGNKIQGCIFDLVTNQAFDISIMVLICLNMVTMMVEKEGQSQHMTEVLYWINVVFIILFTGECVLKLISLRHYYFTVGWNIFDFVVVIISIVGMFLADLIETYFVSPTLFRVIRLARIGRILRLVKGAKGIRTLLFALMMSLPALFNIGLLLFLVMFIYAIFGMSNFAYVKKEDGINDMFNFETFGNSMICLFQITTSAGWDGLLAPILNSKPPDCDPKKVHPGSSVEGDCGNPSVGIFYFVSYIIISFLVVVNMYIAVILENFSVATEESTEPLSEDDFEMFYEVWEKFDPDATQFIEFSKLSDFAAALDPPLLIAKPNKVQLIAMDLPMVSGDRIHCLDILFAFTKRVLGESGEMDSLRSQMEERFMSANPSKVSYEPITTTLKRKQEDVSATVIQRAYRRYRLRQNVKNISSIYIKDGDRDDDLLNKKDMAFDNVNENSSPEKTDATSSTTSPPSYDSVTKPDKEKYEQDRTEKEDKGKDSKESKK

hERG (KCNH2) [13] = molecular target: T1, hERG (KCNH2); experiment: Displacement of [35S]MK-0499 from human ERG at 10 uM after >90 mins by scintillation counting; conditions: probe [35S]MK-0499; outline: as §5

CCCCCCC[C@](O)(C(N)=O)c1cccc(Cl)c1
inhibition [1]: 67.4% | Activity (PC-3 [2]): Active | Activity (PC-3 [3]): 62% | Activity [4]: 25% | inhibition [5]: Active | Activity [6]: 60% | inhibition [7]: 94.3%

CCCCCCC[C@@](O)(C(N)=O)c1cccc(Cl)c1
inhibition [1]: 34.9% | Activity (PC-3 [2]): Active | Activity (PC-3 [3]): 62% | Activity (CWR22R): Active | inhibition [5]: Active | Activity [6]: 40% | inhibition [7]: 91.5%

CCCCCCCC(O)(C(N)=O)c1cccc(Cl)c1 (racemic)
inhibition at […], 0.3 µM (hERG (KCNH2) [8]): 15% | inhibition at […], 3 µM (hERG (KCNH2) [9]): 15% | inhibition at […], 1 µM (hERG (KCNH2) [10]): 17% | inhibition [1]: 31.9% | Activity (PC-3 [2]): Active | inhibition at […], 30 µM (hERG (KCNH2) [11]): 78% | Activity (PC-3 [3]): 62% | Activity (CWR22R): Active | inhibition [5]: Active | Activity [6]: 25% | IC50 [12]: 1810 nM | inhibition at […], 10 µM (hERG (KCNH2) [13]): 51% | inhibition [7]: 87%
